22 compounds from ChEMBL document CHEMBL2021856 (ACS Med Chem Lett, 2011) can be followed below.

Common to all, as to type: functional, cell-based
Experiment [1] addresses T1, 5-hydroxytryptamine receptor 2C (Homo sapiens) (UniProt P28335).
T1 sequence (whole entry): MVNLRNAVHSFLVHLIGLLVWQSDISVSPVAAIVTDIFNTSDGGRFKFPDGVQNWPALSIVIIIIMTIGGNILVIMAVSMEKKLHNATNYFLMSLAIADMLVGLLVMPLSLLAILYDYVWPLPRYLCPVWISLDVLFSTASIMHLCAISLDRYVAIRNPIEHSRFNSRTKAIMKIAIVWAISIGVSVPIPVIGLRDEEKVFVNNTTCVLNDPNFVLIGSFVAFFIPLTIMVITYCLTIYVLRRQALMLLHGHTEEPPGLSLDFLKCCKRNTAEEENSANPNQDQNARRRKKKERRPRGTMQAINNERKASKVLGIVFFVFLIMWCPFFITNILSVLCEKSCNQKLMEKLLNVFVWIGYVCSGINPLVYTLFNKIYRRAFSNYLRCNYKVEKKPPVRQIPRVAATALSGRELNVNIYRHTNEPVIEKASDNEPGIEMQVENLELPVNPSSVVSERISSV
The experiment can be described thus: Agonist activity at human 5HT2C receptor expressed in HEK293 cells assessed as calcium flux measured every sec for 3 mins by FLIPR assay relative to 5HT. The method, boiled down:
(§1)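 Calcium flux (Gαq-mediated) in HEK-293 cells stably expressing human 5-HT2A, 5-HT2B or 5-HT2C (INI isoform). […] Racemic trans mixtures were tested unless otherwise stated.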
Background: Calcium assays in cells follow changes in intracellular calcium, usually with a dye or a luminescent sensor.

Experiment [2] deals with T2, 5-hydroxytryptamine receptor 2B (Homo sapiens, UniProt P41595). The experiment can be described thus: Agonist activity at human 5HT2B receptor expressed in HEK293 cells assessed as calcium flux measured every sec for 3 mins by FLIPR assay.
T2 sequence (P41595 whole entry): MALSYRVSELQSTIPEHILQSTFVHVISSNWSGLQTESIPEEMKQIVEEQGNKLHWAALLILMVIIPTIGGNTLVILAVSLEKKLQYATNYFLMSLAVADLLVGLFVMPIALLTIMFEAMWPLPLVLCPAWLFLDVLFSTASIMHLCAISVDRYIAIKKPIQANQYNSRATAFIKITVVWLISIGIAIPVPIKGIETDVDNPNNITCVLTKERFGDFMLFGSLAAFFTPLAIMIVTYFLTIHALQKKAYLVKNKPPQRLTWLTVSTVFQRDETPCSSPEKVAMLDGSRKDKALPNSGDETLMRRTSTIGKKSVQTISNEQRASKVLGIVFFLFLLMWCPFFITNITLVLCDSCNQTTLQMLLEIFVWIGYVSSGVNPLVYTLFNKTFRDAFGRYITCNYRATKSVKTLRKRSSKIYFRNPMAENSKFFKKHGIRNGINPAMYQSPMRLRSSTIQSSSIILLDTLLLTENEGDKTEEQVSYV
Experiment [3] deals with T3, 5-hydroxytryptamine receptor 2A (Homo sapiens, UniProt P28223). The experiment can be described thus: Agonist activity at human 5HT2A receptor expressed in HEK293 cells assessed as calcium flux measured every sec for 3 mins by FLIPR assay.
T3 sequence (P28223 whole entry): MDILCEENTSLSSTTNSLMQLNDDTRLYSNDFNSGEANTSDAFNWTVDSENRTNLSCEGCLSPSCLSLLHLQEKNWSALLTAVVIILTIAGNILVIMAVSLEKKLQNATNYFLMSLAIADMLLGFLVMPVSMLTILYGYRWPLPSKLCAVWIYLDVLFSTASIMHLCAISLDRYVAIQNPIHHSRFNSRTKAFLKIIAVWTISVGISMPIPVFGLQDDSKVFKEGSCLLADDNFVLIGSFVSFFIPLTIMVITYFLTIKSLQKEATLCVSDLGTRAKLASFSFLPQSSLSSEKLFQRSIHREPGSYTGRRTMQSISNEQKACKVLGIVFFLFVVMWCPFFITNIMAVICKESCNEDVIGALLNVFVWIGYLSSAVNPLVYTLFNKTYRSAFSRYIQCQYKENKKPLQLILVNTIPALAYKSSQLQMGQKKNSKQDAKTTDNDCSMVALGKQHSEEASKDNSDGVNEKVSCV
Experiment [4] deals with T4, 5-hydroxytryptamine receptor 2C (Homo sapiens, UniProt P28335).
T4 sequence (P28335 whole entry): T1 sequence (whole entry)
In words: Agonist activity at human 5HT2C receptor expressed in HEK293 cells assessed as calcium flux measured every sec for 3 mins by FLIPR assay.

Experiment [5] deals with T2, 5-hydroxytryptamine receptor 2B. The experiment can be described thus: Agonist activity at human 5HT2B receptor expressed in HEK293 cells assessed as calcium flux measured every sec for 3 mins by FLIPR assay relative to 5HT. The method, boiled down:
as §1

The target in experiment [6] is T3, 5-hydroxytryptamine receptor 2A. The experiment can be described thus: Agonist activity at human 5HT2A receptor expressed in HEK293 cells assessed as calcium flux measured every sec for 3 mins by FLIPR assay relative to 5HT. The method, boiled down:
as §1

As a reminder, the Emax is the greatest response seen or fitted, relative to the assay's reference. In general, EC50 refers to the concentration at which the effect is half-maximal. For the compound `Cl.NC[C@@H]1C[C@H]1c1ccccc1OCC1CC1`, in experiment [1], the maximum response (Emax) came out at 51%. Further, the EC50 result in experiment [2] (hek293) was “Not Active”; in experiment [3] (hek293), “Not Active”; in experiment [4] (read-out: EC50) it was 0.978 µM.
As to `NC[C@H]1C[C@@H]1c1cc(F)ccc1OCC1CC1`, the EC50 was 0.289 µM in experiment [2] (read-out: EC50), 0.894 µM in experiment [3] (read-out: EC50) and 0.021 µM in experiment [4] (read-out: EC50).
On to `NC[C@H]1C[C@@H]1c1ccccc1OCC1CC1`, for which the maximal response (Emax) in experiment [1] is 61%.
With `COc1ccc(-c2cccc(C)c2)cc1[C@H]1C[C@@H]1CN.Cl` (racemic), the maximum response (Emax) in experiment [1] is 69%. Also, the figures for the half-maximal effective concentration (EC50) result in experiment [2] (hek293), in experiment [3] (hek293) and in experiment [4] (read-out: EC50) were “Not Active”, “Not Active” and 8.71 µM, respectively.
On to `COc1ccc(-c2ccc(C)cc2)cc1[C@H]1C[C@@H]1CN.Cl` (racemic), for which the EC50 entry in experiment [2] (hek293), in experiment [3] (hek293) and in experiment [4] (hek293) was “Not Active” throughout.
`COc1ccc(-c2ccccc2F)cc1[C@H]1C[C@@H]1CN.Cl` (racemic): in experiment [1], the maximum response (Emax) is 69%. Moreover, the EC50 result in experiment [2] (hek293) is “Not Active”; in experiment [3] (hek293) it was “Not Active”; in experiment [4] (read-out: EC50), 3.31 µM.
For `COc1ccc(-c2cccc(F)c2)cc1[C@H]1C[C@@H]1CN.Cl` (racemic), in experiment [1], the maximal effect (Emax) turned out to be 59%. Also, the EC50 result was “Not Active” in experiment [2] (hek293), “Not Active” in experiment [3] (hek293) and 7.24 µM in experiment [4] (read-out: EC50).
Take `COc1ccc(-c2ccc(F)cc2)cc1[C@H]1C[C@@H]1CN.Cl` (racemic): the maximum response (Emax) in experiment [1] was 83%. Besides, the EC50 result was “Not Active” in experiment [2] (hek293), “Not Active” in experiment [3] (hek293) and 2.19 µM in experiment [4] (read-out: EC50).
On to `CCCCc1ccc(-c2ccc(OC)c([C@H]3C[C@@H]3CN)c2)cc1.Cl` (racemic), for which the half-maximal effective concentration (EC50) result in experiment [2] (hek293), in experiment [3] (hek293) and in experiment [4] (hek293) was “Not Active” in each case.
Take `Cc1ccc(OCC(C)C)c([C@H]2C[C@@H]2CN)c1.Cl` (racemic): the 50% effective concentration (EC50) entry in experiment [2] (hek293), in experiment [3] (hek293) and in experiment [4] (hek293) was “Not Active” each time.
As for `CCCCOc1ccc(C)cc1[C@H]1C[C@@H]1CN.Cl` (racemic), the 50% effective concentration (EC50) entry in experiment [2] (hek293), in experiment [3] (hek293) and in experiment [4] (hek293) was “Not Active” in each case.
Turning to `CCOc1ccccc1[C@H]1C[C@@H]1CN` (racemic), the Emax in experiment [1] was 99%; in experiment [5], 48%; in experiment [6], 64%. Further, the EC50 in experiment [2] (read-out: EC50) is 0.331 µM; in experiment [3] (read-out: EC50), 3.02 µM; in experiment [4] (read-out: EC50), 0.018 µM.
Turning to `CCCOc1ccccc1[C@H]1C[C@@H]1CN.Cl` (racemic), the maximum response (Emax) was 70% in experiment [1] and 16% in experiment [5]. Besides, the concentration giving a half-maximal response (EC50) in experiment [2] (read-out: EC50) is 0.304 µM; in experiment [3] (hek293), “Not Active”; in experiment [4] (read-out: EC50), 0.024 µM.
Regarding `CC(C)COc1ccccc1[C@H]1C[C@@H]1CN.Cl` (racemic), the Emax in experiment [1] worked out at 84%. In addition, the EC50 result in experiment [2] (hek293) is “Not Active”; in experiment [3] (hek293), “Not Active”; in experiment [4] (read-out: EC50) it was 0.254 µM.
With `CCCCCOc1ccccc1[C@H]1C[C@@H]1CN.Cl` (racemic), the 50% effective concentration (EC50) result in experiment [2] (hek293), in experiment [3] (hek293) and in experiment [4] (hek293) was “Not Active” throughout.
In the case of `Cl.NC[C@H]1C[C@@H]1c1ccccc1OCC1CC1` (racemic), the EC50 result in experiment [2] (hek293) and in experiment [3] (hek293) was “Not Active” each time.
On to `Cl.NC[C@H]1C[C@@H]1c1ccccc1OCC1CCC1` (racemic), for which the Emax in experiment [1] worked out at 31%. Moreover, the results for the half-maximal effective concentration (EC50) entry in experiment [2] (hek293), in experiment [3] (hek293) and in experiment [4] (read-out: EC50) were “Not Active”, “Not Active” and 1.21 µM, respectively.
Take `Cl.NC[C@H]1C[C@@H]1c1ccccc1OCC1CCCCC1` (racemic): the EC50 result in experiment [2] (hek293), in experiment [3] (hek293) and in experiment [4] (hek293) was “Not Active” each time.
As to `Cl.NC[C@H]1C[C@@H]1c1ccccc1OCc1ccccc1` (racemic), the Emax was found to be 74% in experiment [1] and 20% in experiment [5]. Also, the EC50 in experiment [2] (read-out: EC50) is 1.08 µM; in experiment [3] (hek293) it was “Not Active”; in experiment [4] (read-out: EC50) it was 0.304 µM.
In the case of `COc1ccc(-c2ccccc2)cc1[C@H]1C[C@@H]1CN.Cl` (racemic), in experiment [1], the maximal effect (Emax) turned out to be 64%. Moreover, the results for the 50% effective concentration (EC50) entry in experiment [2] (hek293), in experiment [3] (hek293) and in experiment [4] (read-out: EC50) were “Not Active”, “Not Active” and 3.8 µM, respectively.
As for `COc1ccc(-c2ccccc2C)cc1[C@H]1C[C@@H]1CN.Cl` (racemic), the maximal effect (Emax) in experiment [1] amounted to 67%. For the same compound, the results for the EC50 entry in experiment [2] (hek293), in experiment [3] (hek293) and in experiment [4] (read-out: EC50) were “Not Active”, “Not Active” and 3.47 µM, respectively.
For the compound `NC[C@H]1C[C@@H]1c1ccccc1OCC1CC1` (racemic), in experiment [1], the Emax came out at 60%.
